# Assay results from PubChem BioAssay AID624466 (The Scripps Research Institute Molecular Screening Center, 2012).
# Out of some 360,000 compounds screened, about 5,400 (1.5%) were called active. The sample holds actives, similar compounds and a random draw of the others, so the mix is not that of the screen. Unmarked numbers belong to inactive results.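 Rule for the calls: active = inhibition above a per-plate cutoff, the mean inhibition of test compounds on that plate plus 3 SD (cut at about 49% in these data); inactive = the rest.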
# Biological target: Trace amine-associated receptor 1 (Homo sapiens) (UniProt Q96RJ0)
# Test: blockers of beta-PEA-driven TAAR1 calcium signal – Fluo-8 calcium fluorescence, CHO RD-HGA16 cells, primary screen (AID 624466);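 note: 0% = DMSO plus EC80 beta-PEA response and 100% = DMSO alone without agonist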
# Conditions: CHO RD-HGA16 TAAR1, Fluo-8 calcium fluorescence, antagonist; at 3 µM; hits give high values
# Summary of the method: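 Assay system: RD-HGA16 CHO cells with stable hTAAR1 and Gα16 / Reagent: EC80 β-phenethylamine stimulus / Doses: 3 µM, single point / Timing: dye loading 75 min at 37 °C, then 30 min room temperature / Measured by: Fluo-8 intracellular calcium dye fluorescence, real-time kinetic reads / Controls: vehicle wells and EC80 agonist wells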
# Sequence of Trace amine-associated receptor 1 (Homo sapiens) (Q96RJ0 whole entry, looked up): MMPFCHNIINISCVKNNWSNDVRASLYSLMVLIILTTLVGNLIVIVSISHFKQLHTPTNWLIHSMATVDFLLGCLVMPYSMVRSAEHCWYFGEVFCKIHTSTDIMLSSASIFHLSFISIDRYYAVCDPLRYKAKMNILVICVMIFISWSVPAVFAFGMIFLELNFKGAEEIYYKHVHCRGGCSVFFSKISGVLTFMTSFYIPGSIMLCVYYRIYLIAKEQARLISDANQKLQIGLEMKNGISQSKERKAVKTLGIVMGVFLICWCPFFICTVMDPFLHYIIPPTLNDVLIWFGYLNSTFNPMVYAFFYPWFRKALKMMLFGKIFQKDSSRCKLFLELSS
row,SMILES,inhibition
1,O=C(NCc1ccc2c(c1)OCO2)c1sccc1Br,-7.07%
2,CCOC(=O)c1c(N)c(C#N)nn1-c1ccccc1C(=O)OC,5.89%
3,COC(=O)c1ccc2nc(-c3cccc(Br)c3)c(Cc3ccccc3C(F)(F)F)n2c1,-12.6%
4,Nc1nonc1-n1nnc(C(=O)N/N=C/c2c[nH]c3ccccc23)c1-c1ccccc1,59% (active)
5,CS(=O)(=O)N1CCc2cc(C(=O)Nc3ccccc3)ccc21,9.11%
6,CC(C)CNc1cccc2c1S(=O)(=O)N[C@H](C)CO2,9.62%
7,O=C(NCc1ccccc1)[C@@H]1CCCN1C(=O)[C@@H](NS(=O)(=O)c1ccc(F)cc1F)C1CCCCC1,7.07%
8,COc1ccccc1CCNS(=O)(=O)c1cn(C)nc1C,-36.9%
9,COc1cc(OC)cc(-c2sc3ccc(OC)cc3c2-c2ccc3cc[nH]c3c2)c1,-5.68%
10,NC(N)=N/N=C/c1ccc(OCc2ccc(Cl)cc2Cl)cc1,73.3% (active)
11,CCCCCCCCN1C(=O)[C@@H](CC(=O)NCCCC)C[C@@]2(C(=O)OC)C1=C[C@H](C(C)(C)C)O[C@@H]2C,-28.5%
12,COc1ccc(CCNC2=C(Cl)C(=O)N(Cc3ccccc3)C2=O)cc1OC,63% (active)
13,COc1cccc(-c2nc3nc(C)cc(C)n3c2NC2CCCCC2)c1,-7.98%
14,COC(=O)[C@]1(Cc2ccccc2)NC=C(C(=O)c2ccccc2)[C@@H]1c1cccc(OC)c1,-1.81%
15,CS(=O)(=O)c1ccc(-c2nnn(CC(=O)Nc3ccc4c(c3)OCCO4)n2)cc1,21%
16,COc1ccc(CCn2c(NN=C3CCCC3)nc3c2c(=O)[nH]c(=O)n3C)cc1,-23.8%
17,Cn1c(-c2ccc(F)cc2)cnc1SCC(=O)NCc1ccco1,-3.37%
18,CCOC(=O)N(Cc1ccccc1)C1CC1,2.44%
19,COc1ccc(C(C(=O)NCc2ccccc2)n2c(=O)c(-c3ccccc3)nc3ccccc32)cc1 (stereo not given),-24.7%
20,COc1ccc(C(=O)NC(=S)NNC(=O)CCc2ccccc2)cc1,66.2% (active)
21,Cn1c(C(=O)N2CCC(C(N)=O)CC2)cc2c(=O)n(C)c3ccccc3c21,-11.2%
22,c1ccc(Nc2nc(N3CCOCC3)c3ccccc3n2)cc1,74.1% (active)
23,C[n+]1ccc(/C=C/c2c[nH]c3ccccc23)cc1,-4.64%
24,COC(=O)[C@H](CC(C)C)NS(=O)(=O)c1c(F)cccc1F,-8.02%
25,CC1Cc2[nH][nH]c(=O)c2C(C2CC2)O1 (stereo not given),-0.95%
26,CCN(CC(=O)Nc1ccc(NC(C)=O)cc1)C(=O)CSC(=S)N1CCCC1,14.2%
27,COc1ccc(NC(=O)c2oc3ccc(S(=O)(=O)N4CCOCC4)cc3c2C)cc1,57.4% (active)

row,SMILES,inhibition
1,O=C(Nc1ccncc1)Nc1ccc(F)cc1,57.8% (active)
2,Cc1ccc(-n2c(C)cc(/C=N\NC(=O)CC(=O)NC(C)C)c2C)cc1,97.7% (active)
3,CCOC(=O)c1cc(-c2ccc(Cl)s2)nc2c1c(C)nn2C,1.4%
4,CC(=NNC(N)=O)c1ccc(Cl)c(-n2cccc2)c1,-7.84%
5,O=C(C(=O)N1CCC(CNS(=O)(=O)Cc2ccccc2)CC1)c1cc2ccccc2o1,-11.1%
6,COc1ccc(C(=O)Nc2nc(-c3ccc(S(=O)(=O)N4CCOCC4)cc3)cs2)cc1,60.4% (active)
7,CC(=O)N1CCN(Cc2cc(=O)oc3cc(C)ccc23)CC1,-3.73%
8,C[C@@H]1CN([C@H](C)CO)S(=O)(=O)c2ccc(C#C[C@@H](C)O)cc2O[C@@H]1CN(C)Cc1ccc(-c2ccccc2)cc1,-12.7%
9,O=C(CCN1CCN(c2ccccc2)CC1)NNC(=S)Nc1ccccc1,-13.7%
10,O=C1Nc2ccccc2C1=NN=Cc1ccco1,-11.4%
11,O=C(NC1CCC(O)CC1)c1ccccc1OCc1ccc(F)cc1 (stereo not given),-21.4%
12,COc1cc(/C=N\NC(=O)c2nonc2N)c(OC)cc1Br,-10.8%
13,Cc1ccccc1CN1C(=O)CSCC1(C)C(=O)Nc1c(C)cccc1C (stereo not given),-0.37%
14,O=C(CN1CCCSc2ccccc21)N1CCN(S(=O)(=O)c2ccccc2)CC1,18.8%
15,COC(=O)c1c(-c2ccc(OC)cc2)c2c(c3c4ccccc4n(S(=O)(=O)c4ccc(C)cc4)c13)C(=O)N(C)C2,-15.3%
16,O=C(NCc1ccccc1)[C@H]1CCCN1C(=O)[C@@H]1CCCN1C(=O)c1ccc(Cl)cc1Cl,-4.49%
17,Cc1ccc(NC(=O)COC(=O)CNC(=O)c2ccc(Cl)cc2Cl)cc1S(=O)(=O)N1CCOCC1,-20.3%
18,CC(=O)OC[C@@H]1CN(Cc2ccccc2)C[C@H](n2cnc3c(NCc4ccco4)ncnc32)O1,-4.46%
19,COc1ccc(-c2ccc(CCC(=O)O)n2-c2ccc(O)cc2)cc1,-5.35%
20,C=CCNC(=S)N1CCc2[nH]c3ccccc3c2C1,-0.9%
21,CCC(=O)c1ccc(OCC(O)CN2CCN(c3cccc(C(F)(F)F)c3)CC2)cc1 (stereo not given),19.9%
22,Cc1ccc(C)c(OCCC(=O)OCC(=O)NC(=O)NCc2ccccc2)c1,-20.1%
23,CSc1ccc(C#N)cc1NC(=O)c1ccc(Cl)cc1,-1.99%
24,COc1ccc(OC)c2[nH]c(=O)c(CCNC(=O)C(=O)c3c[nH]c4ccccc34)cc12,64.7% (active)
25,CCOc1ccc(CCN2C(=O)C(=O)N([C@@H](Cc3ccc(O)cc3)CN3CCC[C@H]3CN3C(=O)C(=O)NC[C@@H]3CC(C)C)C[C@@H]2Cc2ccccc2)cc1,-8.01%
26,CCCOc1ccc(F)cc1-c1cc(C(=O)Nc2ccc(F)cc2)[nH]n1,15.5%
27,N#Cc1cccc(C(=O)NCC2CCN(C(=O)C(=O)c3cc4ccccc4o3)CC2)c1,-5.41%

row,SMILES,inhibition
1,CC(=O)c1c(C)[nH]c(C(=O)COC(=O)c2cccs2)c1C,36%
2,Cn1cccc1C(=O)OCC(=O)c1ccc(Br)s1,-0.72%
3,CCOc1cc(/C=N/NC(=O)c2cc(-c3ccccc3)nc3ccccc23)ccc1O,51.5% (active)
4,COc1cccc(CNc2nc(NCc3cccs3)nc3ccsc23)c1,76.6% (active)
5,O=C(c1ccccc1)c1ccc(OC(=O)N2CCCC2)cc1,0.6%
6,COC(=O)C1(C(=O)OC)C/C=C\CN(S(=O)(=O)c2ccccc2[N+](=O)[O-])CCC1,-2.45%
7,O=C(O)Cn1cnc2c(NCc3ccccc3)ncnc21,-23.5%
8,CCOC(=O)N1CCN(C(=O)C[C@@H]2C[C@@]3(C(=O)OC)CCCCC=C3N(CCC3=CCCCC3)C2=O)CC1,16.7%
9,O=C(Cn1c(N2CCN(C/C=C/c3ccccc3)CC2)nc2ccccc21)c1ccccc1,10.7%
10,N#C/C(=C\c1ccc(N2CCOCC2)o1)C(=O)N1CCOCC1,-12.1%
11,O=S1(=O)CC(N2CCN(CCO)CC2)CN1Cc1cn(Cc2cccc(Cl)c2)nn1 (stereo not given),-8.99%
12,COCCNC(=O)c1cc2c(Br)ccc(Br)c2nc1N,-4.31%
13,CCN(CCCNC(=O)c1ccc2c(c1)NC(=O)CN2C)c1cccc(C)c1,-2.86%
14,CN1C(=O)C2CC(O)C(SC3CC4C(=O)N(C)C(=O)C4CC3O)CC2C1=O (stereo not given),2.98%
15,O=C(CSc1nnc(COc2ccc(Cl)cc2)n1Cc1ccco1)N1CCNC1=O,11.4%
16,CNC(=O)c1ccsc1NC(=O)c1ccc(S(=O)(=O)N2CCc3ccccc32)cc1,62.9% (active)
17,CCOC(=O)N1C(=O)C[C@](Sc2ccc(C)cc2)(C(=O)OC)[C@H]1c1ccccc1,6.96%
18,COc1ccc(NC(=O)[C@H](NC(=O)[C@@H]2Cc3ccccc3CN2)c2ccccc2)cc1,-18%
19,O=S1(=O)CCO[C@H]2Cc3ccccc3[C@H]2N1Cc1ccccc1,9.98%
20,COc1ccc(CC(N)c2csc(NC(=O)Cc3ccccc3)n2)cc1 (stereo not given),15.7%
21,CCOc1cc(/C=N/NC(=O)c2c(C)nc3ccc(Cl)cn23)ccc1O,-3.33%
22,COc1ccc2[nH]cc(CCN3C(=O)c4ccc(C(=O)O)cc4C3=O)c2c1,-11.2%
23,COc1ccc(Nc2ncc(F)c(N3CCOCC3)n2)cc1,7.62%
24,Cc1ccc(C2=CSC3=NS(=O)(=O)CCN23)cc1C,10.5%
25,CSC(=S)N/N=C/c1c[nH]c2ccccc12,88.6% (active)
26,COC(=O)C1=C(C(=O)OC)C2C=C(C(C)C)C1C(=O)C2(C)O (stereo not given),-37.3%
